Experimental data from ChEMBL document CHEMBL1138069, “Synthesis and SAR of 1,3-disubstituted cyclohexylmethyl urea and amide derivatives as non-peptidic motilin receptor antagonists” (Bioorg Med Chem Lett, 2006).
Calls of active or inactive are those of the source. The calls are words filed in the database; no cut-off is given here.

Tests used:
Motilin receptor [1] = target: T1, Motilin receptor (Homo sapiens, UniProt O43193); test: Activity at human motilin receptor transfected in HEK293 cells assessed as inhibition of motilin-induced intracellular calcium mobilization; type: functional, cell-based
[2] = target: Motilin receptor (Oryctolagus cuniculus) (UniProt A5A4K8); test: Agonist activity at rabbit duodenum motilin receptor by tissue contractility assay at 10 uM; type: functional
Motilin receptor [3] = target: T1, Motilin receptor; test: Agonist activity at human motilin receptor transfected in HEK293 cells assessed as inhibition of motilin-induced intracellular calcium mobilization at 30 uM; type: functional, cell-based
Motilin receptor [4] = target: T2, Motilin receptor (Oryctolagus cuniculus, UniProt A5A4K8); test: Inhibition of [125]I-motilin binding to rabbit motilin receptor
Outline: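 Rabbit colon membranes, homogenized in Tris–HCl pH 7.5 and centrifuged, with the pellet stored frozen. Bound tracer was separated by centrifugation. Nonspecific binding was taken with unlabeled porcine motilin. IC50 values are means of at least two separate determinations.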

[5] = target: Motilin receptor (Oryctolagus cuniculus) (UniProt A5A4K8); test: Inhibition of [125]I-motilin binding to rabbit motilin receptor at 1 uM
Motilin receptor [6] = target: T2, Motilin receptor; test: Inhibition of [125]I-motilin binding to rabbit motilin receptor
Motilin receptor [7] = target: T2, Motilin receptor; test: Activity at rabbit duodenum motilin receptor by tissue contractility assay; type: functional

T1 sequence (O43193 whole entry): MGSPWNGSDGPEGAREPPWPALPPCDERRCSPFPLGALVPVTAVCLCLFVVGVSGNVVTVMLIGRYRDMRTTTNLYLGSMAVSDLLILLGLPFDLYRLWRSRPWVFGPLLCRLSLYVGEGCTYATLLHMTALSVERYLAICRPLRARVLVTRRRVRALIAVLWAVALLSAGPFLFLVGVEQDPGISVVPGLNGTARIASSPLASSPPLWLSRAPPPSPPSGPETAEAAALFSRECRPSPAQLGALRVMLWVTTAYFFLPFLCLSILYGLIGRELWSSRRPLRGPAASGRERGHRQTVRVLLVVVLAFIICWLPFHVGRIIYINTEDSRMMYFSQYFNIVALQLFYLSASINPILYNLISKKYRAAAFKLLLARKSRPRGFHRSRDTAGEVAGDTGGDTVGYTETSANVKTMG
Motilin receptor (Oryctolagus cuniculus), sequence (A5A4K8 as listed by the source): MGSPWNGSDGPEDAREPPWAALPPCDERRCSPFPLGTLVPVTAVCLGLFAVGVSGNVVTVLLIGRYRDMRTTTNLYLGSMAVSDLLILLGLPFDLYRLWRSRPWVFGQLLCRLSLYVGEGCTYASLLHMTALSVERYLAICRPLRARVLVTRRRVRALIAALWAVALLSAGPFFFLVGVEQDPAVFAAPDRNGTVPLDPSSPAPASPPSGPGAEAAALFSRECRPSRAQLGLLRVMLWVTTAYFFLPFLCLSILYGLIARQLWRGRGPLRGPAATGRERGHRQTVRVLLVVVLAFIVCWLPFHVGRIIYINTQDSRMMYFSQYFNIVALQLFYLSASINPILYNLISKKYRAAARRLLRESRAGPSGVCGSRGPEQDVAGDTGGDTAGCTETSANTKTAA
T2 sequence (A5A4K8 whole entry): as the sequence (A5A4K8 as listed by the source) above

Row | SMILES | Activity [2] | Activity (Motilin receptor [3]) | IC50 (Motilin receptor [4]) | inhibition [5] | also measured
1 | CC(C)(C)C(=O)N(Cc1ccccc1)[C@@H]1CCC[C@H](CN(C(=O)c2ccc(F)cc2)c2cccc(OCCN3CCCC3)c2)C1 | inactive | inactive | – | – | IC50 (Motilin receptor [1]): 0.338 µM
2 | O=C(Nc1ccccc1)N(CC1CCCC(N(Cc2ccccc2)C(=O)CCc2ccccc2)C1)c1cccc(OCCN2CCOCC2)c1 (stereo unspecified) | – | – | 0.73 µM | – | –
3 | O=C(c1ccc(F)cc1)N(CC1CCCC(N(Cc2cccc([N+](=O)[O-])c2)C(=O)C(Cl)(Cl)Cl)C1)c1cccc(OCCN2CCCC2)c1 (stereo unspecified) | inactive | inactive | 0.014 µM | – | IC50 (Motilin receptor [1]): 0.052 µM
4 | CC(C)(C)C(=O)N(Cc1ccccc1)[C@H]1CCC[C@@H](CN(C(=O)c2ccc(F)cc2)c2cccc(OCCN3CCCC3)c2)C1 | inactive | inactive | – | – | IC50 (Motilin receptor [1]): 2.48 µM
5 | CC(C)(C)C(=O)N(Cc1ccccc1)C1CCCC(CN(C(=O)c2ccc(F)cc2)c2cccc(OCCN3CCOCC3)c2)C1 (racemic) | inactive | inactive | 0.772 µM | – | –
6 | CC(C)(C)C(=O)N(Cc1ccccc1)C1CCCC(CN(C(=O)Nc2ccccc2)c2cccc(OCCN3CCCC3)c2)C1 (racemic) | – | – | – | – | IC50 (Motilin receptor [6]): 0.021 µM
7 | O=C(c1ccc(F)cc1)N(CC1CCCC(N(Cc2ccccc2)C(=O)C(Cl)(Cl)Cl)C1)c1cccc(OCCN2CCCC2)c1 (racemic) | inactive | inactive | 0.058 µM | – | IC50 (Motilin receptor [7]): 0.027 µM
8 | O=C(Nc1ccccc1)N(CC1CCCC(N(Cc2ccccc2)C(=O)c2cccc([N+](=O)[O-])c2)C1)c1cccc(OCCN2CCOCC2)c1 (racemic) | – | – | 1.16 µM | – | –
9 | O=C(Nc1ccccc1)N(CC1CCCC(N(Cc2ccccc2)C(=O)c2ccco2)C1)c1cccc(OCCN2CCOCC2)c1 (racemic) | – | – | 0.656 µM | – | –
10 | CC(C)(C)C(=O)N(Cc1ccccc1)C1CCCC(CN(C(=O)c2ccc(F)cc2)c2cccc(OCCN3CCCC3)c2)C1 (racemic) | inactive | inactive | – | – | IC50 (Motilin receptor [1]): 0.99 µM
11 | O=C(c1ccc(F)cc1)N(CC1CCCC(N(Cc2cccc(Cl)c2)C(=O)C(Cl)(Cl)Cl)C1)c1cccc(OCCN2CCCC2)c1 (racemic) | inactive | inactive | 0.058 µM | – | IC50 (Motilin receptor [1]): 0.267 µM
12 | O=C(c1ccc(F)cc1)N(CC1CCCC(N(Cc2cccc(Cl)c2)C(=O)C(Cl)(Cl)Cl)C1)c1cccc(OCCN2CCCCC2)c1 (racemic) | inactive | inactive | 0.063 µM | – | IC50 (Motilin receptor [1]): 0.228 µM; IC50 (Motilin receptor [7]): 0.021 µM
13 | CC(C)(C)C(=O)N(Cc1ccccc1)C1CCCC(CN(C(=O)Nc2ccccc2)c2cccc(OCCN3CCOCC3)c2)C1 (racemic) | – | – | – | 50% | –
14 | COc1cccc(C(=O)NC2CCCC(CN(C(=O)Nc3ccccc3)c3cccc(OCCN4CCOCC4)c3)C2)c1 (racemic) | – | – | – | 26% | –
15 | O=C(Nc1ccccc1)N(CC1CCCC(N(Cc2ccccc2)C(=O)c2ccc(-c3ccccc3)cc2)C1)c1cccc(OCCN2CCOCC2)c1 (racemic) | – | – | – | 3% | –

The next lines start with results.

Row | Activity [2] | Activity (Motilin receptor [3]) | IC50 (Motilin receptor [4]) | inhibition [5] | SMILES | also measured
16 | – | – | 0.01 µM | – | O=C(Nc1ccccc1)N(CC1=C[C@@](Cc2cccc(Cl)c2)(NC(=O)C(Cl)(Cl)Cl)CC1)c1cccc(OCCN2CCOCC2)c1 | –
17 | – | – | 0.02 µM | – | O=C(Nc1ccccc1)N(CC1=C[C@@](Cc2ccccc2)(NC(=O)C(Cl)(Cl)Cl)CC1)c1cccc(OCCN2CCOCC2)c1 | –
18 | – | – | – | 4% | O=C(Nc1ccccc1)N(c1cccc(OCCN2CCOCC2)c1)C1CCC(CN(Cc2cccc(Cl)c2)C(=O)C(Cl)(Cl)Cl)C1 (stereo unspecified) | –
19 | – | – | 0.035 µM | – | O=C(Nc1ccccc1)N(CC1CCCC(N(Cc2cccc([N+](=O)[O-])c2)C(=O)C(Cl)(Cl)Cl)C1)c1cccc(OCCN2CCOCC2)c1 (racemic) | –
20 | – | – | 0.957 µM | – | O=C(Nc1ccccc1)N(CC1CCCC(N(Cc2ccccc2)C(=O)C(Cl)(Cl)Cl)C1)c1cccc(OCCN2CCOCC2)c1 (racemic) | –
21 | – | – | 0.65 µM | – | COc1cccc(C(=O)N(Cc2cccc(Cl)c2)C2CCCC(CN(C(=O)Nc3ccccc3)c3cccc(OCCN4CCOCC4)c3)C2)c1 (racemic) | –
22 | – | – | – | 6% | COc1cccc(C(=O)N(Cc2cccc(Cl)c2)C2CCC(CN(C(=O)Nc3ccccc3)c3cccc(OCCN4CCOCC4)c3)CC2)c1 (racemic) | –
23 | – | – | – | 58% | O=C(Nc1ccccc1)N(CC1CCCC(N(Cc2cccc(C(F)(F)F)c2)C(=O)C(Cl)(Cl)Cl)C1)c1cccc(OCCN2CCOCC2)c1 (racemic) | –
24 | – | – | – | 23% | O=C(Nc1ccccc1)N(CC1CCCC(N(Cc2cccc(Cl)c2)C(=O)C(Cl)(Cl)Cl)C1)c1cccc(OCCN2CCOCC2)c1 (racemic) | –
25 | – | – | – | 28% | O=C(Nc1ccccc1)N(CC1CCCC(NCc2cccc(Cl)c2)C1)c1cccc(OCCN2CCOCC2)c1 (racemic) | –
